Values belong to the molecule of their own block, whether it stands above or below them.
Key:
[1] = target: T1, Human immunodeficiency virus type 1 integrase (Human immunodeficiency virus 1, UniProt Q7ZJM1); experiment: Inhibition of HIV1 integrase 3' processing activity
In short: (§1)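 HIV-1 integrase (200 nM final) preincubated 30 min at 30 °C with inhibitor in buffer (pH 7.2 MOPS, NaCl, HEPES, EDTA, DTT, 10% glycerol, 7.5 mM MnCl₂, 0.1 mg/ml BSA, 2-mercaptoethanol, 10% DMSO). 20 nM 5'-³²P-labeled linear oligonucleotide substrate then added for 1 h. Quenched with formamide loading dye; products resolved on denaturing 20% polyacrylamide/urea gel. IC₅₀ reported for each step.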

[2] = target: T1, Human immunodeficiency virus type 1 integrase; experiment: Inhibition of HIV1 integrase strand transfer activity; in short: as §1
[3] = test system: MOLT-4; experiment: Growth inhibition of human MOLT4 cells; type: functional
In short: (§2)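 Run by the US National Cancer Institute in vitro screen against a panel of 53–57 human tumor cell lines. GI₅₀ is defined as the molar concentration inhibiting 50% net cell growth. TGI is the concentration giving total growth inhibition.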

[4] = test system: SNB-19; experiment: Growth inhibition of human SNB19 cells; type: functional; in short: as §2
[5] = test system: LOX IMVI; experiment: Growth inhibition of human LOX IMVI cells; type: functional; details: for TGI / GI50: Homo sapiens, LOX IMVI; in short: as §2
[6] = test system: T47D; experiment: Growth inhibition of human T47D cells; type: functional; in short: as §2
[7] = test system: BT-549; experiment: Growth inhibition of human BT549 cells; type: functional; in short: as §2
[8] = test system: SR; experiment: Growth inhibition of human SR cells; type: functional; in short: as §2
[9] = test system: SNB-75; experiment: Growth inhibition of human SNB75 cells; type: functional; in short: as §2
[10] = test system: SF-268; experiment: (§3) Growth inhibition of human SF268 cells; type: functional; in short: as §2
[11] = test system: Malme-3M; experiment: Growth inhibition of human MALME-3M cells; type: functional; in short: as §2
[12] = test system: A498; experiment: Growth inhibition of human A498 cells; type: functional; in short: as §2
[13] = test system: UACC-62; experiment: Growth inhibition of human UACC62 cells; type: functional; in short: as §2
[14] = test system: HOP-62; experiment: Growth inhibition of human HOP62 cells; type: functional; in short: as §2
[15] = test system: M14; experiment: Growth inhibition of human M14 cells; type: functional; in short: as §2
[16] = test system: SF-268; experiment: as §3; type: functional; in short: as §2; remark: listed apart in the source
[17] = test system: NCI-H522; experiment: Growth inhibition of human NCI-H522 cells; type: functional; in short: as §2
[18] = test system: HCT-116; experiment: Growth inhibition of human HCT116 cells; type: functional; in short: as §2
[19] = test system: NCI-H322M; experiment: Growth inhibition of human NCI-H322M cells; type: functional; in short: as §2
[20] = test system: KM12; experiment: Growth inhibition of human KM12 cells; type: functional; in short: as §2
[21] = test system: SK-MEL-5; experiment: Growth inhibition of human SK-MEL-5 cells; type: functional; in short: as §2
[22] = test system: EKVX; experiment: Growth inhibition of human EKVX cells; type: functional; in short: as §2
[23] = test system: CCRF-CEM; experiment: Growth inhibition of human CCRF-CEM cells; type: functional; in short: as §2
[24] = test system: HCC 2998; experiment: Growth inhibition of human HCC2998 cells; type: functional; in short: as §2
[25] = test system: SN12C; experiment: Growth inhibition of human SN12C cells; type: functional; in short: as §2

T1 sequence (Q7ZJM1 whole entry): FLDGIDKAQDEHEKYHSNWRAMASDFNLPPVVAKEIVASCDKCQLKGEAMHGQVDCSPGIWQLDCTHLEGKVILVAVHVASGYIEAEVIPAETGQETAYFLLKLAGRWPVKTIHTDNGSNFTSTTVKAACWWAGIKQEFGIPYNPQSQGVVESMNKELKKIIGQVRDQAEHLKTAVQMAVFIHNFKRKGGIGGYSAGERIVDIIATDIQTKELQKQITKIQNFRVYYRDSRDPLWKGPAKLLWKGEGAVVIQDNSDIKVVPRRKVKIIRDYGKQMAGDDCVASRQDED

IC50 [1]: 47 µM
IC50 [2]: 33 µM
Structure (SMILES): Cc1cc(S(=O)(=O)Nc2nc3cc(Cl)ccc3c(=O)[nH]2)c(SCc2ccccc2)cc1Cl

GI50 [3]: 18.6 µM
GI50 [6]: 15 µM
GI50 [7]: 15.7 µM
IC50 [1]: 78 µM
IC50 [2]: 42 µM
Structure (SMILES): Cc1cc(S(=O)(=O)Nc2nc3ccccc3c(=O)n2Cc2ccco2)c(S)cc1Cl
TGI [3]: 70.6 µM
GI50 [4]: < 0.01 µM
TGI [4]: 88.8 µM
growth inhibitory concentration [5]: 16.1 µM
TGI [5]: 59.3 µM
TGI [6]: 81.4 µM
TGI [7]: 51.9 µM
GI50 [8]: 19.5 µM
TGI [8]: 40.7 µM

IC50 [1]: 22 µM
IC50 [2]: 4 µM
Structure (SMILES): Cc1cc(S(=O)(=O)Nc2nc3cc(C(C)(C)C)sc3c(=O)n2Cc2ccccc2)c(S)cc1Cl

IC50 [1]: > 100 µM
IC50 [2]: 77 µM
Structure (SMILES): Cc1ccc(NC(=O)c2cc(S(=O)(=O)Nc3nc4ccccc4c(=O)[nH]3)c(SCc3ccccc3)cc2Cl)cc1

IC50 [1]: 65 µM
IC50 [2]: 53 µM
Structure (SMILES): Cc1cc(S(=O)(=O)Nc2nc3ccsc3c(=O)n2N)c(S)cc1Cl

IC50 [1]: 73 µM
IC50 [2]: 36 µM
Structure (SMILES): O=C(Nc1ccccc1)c1cc(S(=O)(=O)Nc2nc3ccccc3c(=O)[nH]2)c(SCc2ccccc2)cc1Cl

IC50 [1]: 60 µM
IC50 [2]: 35 µM
Structure (SMILES): Cc1cc(S(=O)(=O)Nc2nc3cc(C(C)(C)C)sc3c(=O)n2N)c(S)cc1Cl

IC50 [1]: > 100 µM
IC50 [2]: > 100 µM
Structure (SMILES): NC(=O)c1cc(S(=O)(=O)Nc2nc3ccccc3c(=O)[nH]2)c(SCc2ccccc2)cc1Cl

IC50 [1]: 69 µM
IC50 [2]: 43 µM
Structure (SMILES): Cc1cc(S(=O)(=O)Nc2nc3cscc3c(=O)n2N)c(S)cc1Cl
GI50 [9]: 15 µM
TGI [9]: 58.5 µM
GI50 [10]: 17.7 µM
TGI [10]: 68.1 µM

GI50 [3]: > 100 µM
GI50 [17]: > 100 µM
GI50 [18]: > 100 µM
GI50 [19]: > 100 µM
GI50 [21]: > 100 µM
GI50 [6]: > 100 µM
GI50 [7]: > 100 µM
IC50 [1]: 8 µM
IC50 [2]: 6 µM
GI50 [23]: > 100 µM
GI50 [24]: > 100 µM
Structure (SMILES): Cc1cc(S(=O)(=O)Nc2nc3cc(-c4ccsc4)sc3c(=O)n2Cc2ccco2)c(S)cc1Cl
GI50 [11]: > 100 µM
GI50 [12]: > 100 µM
GI50 [9]: > 100 µM
GI50 [13]: > 100 µM
GI50 [14]: > 100 µM
GI50 [15]: > 100 µM
GI50 [16]: > 100 µM
GI50 [4]: > 100 µM
GI50 [20]: > 100 µM
GI50 [10]: > 100 µM
GI50 [5]: > 100 µM
GI50 [22]: > 100 µM
GI50 [8]: > 100 µM
GI50 [25]: > 100 µM

GI50 [3]: 3.9 µM
GI50 [19]: 18.2 µM
GI50 [6]: 4.5 µM
IC50 [1]: 80 µM
IC50 [2]: 31 µM
GI50 [23]: 14 µM
GI50 [24]: 18.9 µM
Structure (SMILES): Cc1cc(S(=O)(=O)Nc2nc3cscc3c(=O)n2Cc2ccccc2)c(S)cc1Cl
TGI [3]: 32.5 µM
GI50 [14]: 16.5 µM
TGI [14]: 39.3 µM
TGI [19]: 45.9 µM
GI50 [20]: 19.9 µM
TGI [20]: 74.7 µM
GI50 [5]: 18.2 µM
TGI [5]: 51.6 µM
TGI [6]: 40.8 µM
TGI [23]: 47.6 µM
TGI [24]: 68.5 µM
GI50 [25]: 16.6 µM
TGI [25]: 54.5 µM

GI50 [3]: 19.4 µM
IC50 [1]: 62 µM
IC50 [2]: 53 µM
Structure (SMILES): Cc1cc(S(=O)(=O)Nc2nc3ccsc3c(=O)n2Cc2ccco2)c(S)cc1Cl
TGI [3]: 84.2 µM
GI50 [8]: 9.9 µM
TGI [8]: 29.7 µM

IC50 [1]: > 100 µM
IC50 [2]: 78 µM
Structure (SMILES): Cc1cc(S(=O)(=O)Nc2nc3cscc3c(=O)[nH]2)c(SCc2ccccc2)cc1Cl

IC50 [1]: > 100 µM
IC50 [2]: 70 µM
Structure (SMILES): Cc1cc(S(=O)(=O)Nc2nc3ccsc3c(=O)[nH]2)c(SCc2ccccc2)cc1Cl
